Results taken from ChEMBL document CHEMBL1122242, “Phenylenebis(oxy)bis[2,2-dimethylpentanoic acid]s: agents that elevate high-density lipoproteins” (1983).
Values joined by “and” are separate entries in the source; they are usually repeats but may differ in a detail not shown here. Identical values can stand only once.

Experiments:
Assay type in all cases: functional
[1] = organism: Rattus norvegicus; test: Hypolipidemic effects(plasma TG) in male rats
Method in brief: (§1)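 Male rats, 10 per group, fed 7 days on chow with 10% fat (5.5% added peanut oil), 1.5% cholesterol and 0.1% cholic acid. Oral gavage on days 4-7 in 4% acacia, usually 50 mg/kg daily. Fasted overnight, killed day 8, atrial blood into EDTA. Plasma cholesterol, TG and HDL cholesterol (after MnCl2/heparin precipitation) by Autoanalyzer. % change vs controls, Student's t test.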

[2] = organism: Rattus norvegicus; test: Hypolipidemic effects(plasma cholesterol) in male rats; method in brief: as §1
[3] = test system: Rattus norvegicus; test: Hypolipidemic effects (high-density lipoprotein (HDL) cholesterol) in male rats;Compound was screening orally at 50 mg/Kg; method in brief: as §1
[4] = organism: Rattus norvegicus; test: Hypolipidemic effects(liver weight) in male rats; method in brief: as §1
[5] = test system: Rattus norvegicus; test: Hypolipidemic effects (low-density lipoprotein (LDL) cholesterol) in male rats;Compound was screening orally at 50 mg/Kg; method in brief: as §1
[6] = test system: Rattus norvegicus; test: Hypolipidemic effects (high-density lipoprotein (HDL) cholesterol) in male rats; Compound was screening orally at 50 mg/Kg; method in brief: as §1
[7] = organism: Rattus norvegicus; test: Hypolipidemic effects (low-density lipoprotein (LDL) cholesterol) in male rats; method in brief: as §1
[8] = test system: Rattus norvegicus; test: Hypolipidemic effects(plasma cholesterol) in male rats at 12.50 mg/kg; conditions: dose 12.5 mg/kg
Method in brief: (§2)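 Head-to-head oral dosing at 12.5, 25 and 50 mg/kg daily […] in male rats kept on a high lipid diet, alongside gemfibrozil reference. Plasma lipid fractions and liver weight expressed as % change vs controls.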

[9] = test system: Rattus norvegicus; test: Hypolipidemic effects as the ratio of (HDL/LDL) in male rats at dose 12.5 mg/kg.
Method in brief: (§3)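 Male rats on a high lipid diet, dosed orally […] at 12.5, 25 or 50 mg/kg, with gemfibrozil reference. HDL/LDL (VLDL included) ratio from densitometry of polyacrylamide gel electrophoresis patterns of plasma. Expressed as % change vs controls.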

[10] = test system: Rattus norvegicus; test: Hypolipidemic effects(liver weight) in male rats at 25 mg/kg; method in brief: as §2
[11] = test system: Rattus norvegicus; test: Hypolipidemic effects (Low-density lipoprotein (LDL) cholesterol) in male rats at 12.50 mg/kg; conditions: dose 12.5 mg/kg; method in brief: as §2
[12] = test system: Rattus norvegicus; test: Hypolipidemic effects (high-density lipoprotein (HDL) cholesterol) in male rats at 25 mg/kg; method in brief: as §2
[13] = test system: Rattus norvegicus; test: Hypolipidemic effects (Low-density lipoprotein (LDL) cholesterol) in male rats at 25 mg/kg; method in brief: as §2
[14] = test system: Rattus norvegicus; test: Hypolipidemic effects(liver weight) in male rats at 12.50 mg/kg; conditions: dose 12.5 mg/kg; method in brief: as §2
[15] = test system: Rattus norvegicus; test: Hypolipidemic effects(plasma cholesterol) in male rats at 25 mg/kg; method in brief: as §2
[16] = test system: Rattus norvegicus; test: Hypolipidemic effects(plasma TG) in male rats at 25 mg/kg; method in brief: as §2
[17] = test system: Rattus norvegicus; test: Hypolipidemic effects(plasma cholesterol) in male rats;Compound was screening orally at 50 mg/Kg; method in brief: as §1
[18] = test system: Rattus norvegicus; test: Hypolipidemic effects as the ratio of (HDL/LDL) in male rats at dose 50 mg/kg.; method in brief: as §3
[19] = test system: Rattus norvegicus; test: Hypolipidemic effects(plasma TG) in male rats at 12.50 mg/kg; conditions: dose 12.5 mg/kg; method in brief: as §2
[20] = test system: Rattus norvegicus; test: Hypolipidemic effects as the ratio of (HDL/LDL) in male rats at dose 25 mg/kg.; method in brief: as §3
[21] = test system: Rattus norvegicus; test: Hypolipidemic effects(plasma TG) in male rats;Compound was screening orally at 50 mg/Kg; method in brief: as §1
[22] = test system: Rattus norvegicus; test: Hypolipidemic effects (high-density lipoprotein (HDL) cholesterol) in male rats at 12.50 mg/kg; conditions: dose 12.5 mg/kg; method in brief: as §2
[23] = test system: Rattus norvegicus; test: Hypolipidemic effects(plasma cholesterol) in male rats at 50 mg/kg; method in brief: as §2
[24] = test system: Rattus norvegicus; test: Hypolipidemic effects (Low-density lipoprotein (LDL) cholesterol) in male rats at 50 mg/kg; Compound was screening orally at 50 mg/Kg; method in brief: as §1
[25] = test system: Rattus norvegicus; test: Hypolipidemic effects (high-density lipoprotein (HDL) cholesterol) in male rats at 50 mg/kg; Compound was screening orally at 50 mg/Kg; method in brief: as §1
[26] = test system: Rattus norvegicus; test: Hypolipidemic effects(liver weight) in male rats at 50 mg/kg; method in brief: as §2
[27] = test system: Rattus norvegicus; test: Hypolipidemic effects(plasma TG) in male rats at 50 mg/kg; method in brief: as §2
[28] = test system: Rattus norvegicus; test: Hypolipidemic effects (high-density lipoprotein (HDL) cholesterol) in male rats at 50 mg/kg; method in brief: as §2
[29] = test system: Rattus norvegicus; test: Hypolipidemic effects (high-density lipoprotein (HDL) cholesterol) in male rats at 50 mg/kg orally; conditions: route oral; method in brief: as §2
[30] = test system: Rattus norvegicus; test: Hypolipidemic effects (Low-density lipoprotein (LDL) cholesterol) in male rats at 50 mg/kg; method in brief: as §2
[31] = test system: Rattus norvegicus; test: Hypolipidemic effects(plasma cholesterol) in male rats at a dose of 50 mg/kg; method in brief: as §1
[32] = test system: Rattus norvegicus; test: Hypolipidemic effects (high-density lipoprotein (HDL) cholesterol) in male rats at 12.5 mg/kg; method in brief: as §2
[33] = test system: Rattus norvegicus; test: Hypolipidemic effects(liver weight) in male rats at 12.5 mg/kg; method in brief: as §2
[34] = test system: Rattus norvegicus; test: Hypolipidemic effects (high-density lipoprotein (HDL) cholesterol) in male rats at a dose of 50 mg/kg; Compound was screening orally at 50 mg/Kg; method in brief: as §1
[35] = test system: Rattus norvegicus; test: Hypolipidemic effects (Low-density lipoprotein (LDL) cholesterol) in male rats at a dose of 50 mg/kg; Compound was screening orally at 50 mg/Kg; method in brief: as §1
[36] = test system: Rattus norvegicus; test: Hypolipidemic effects(plasma TG) in male rats at a dose of 50 mg/kg; method in brief: as §1

O=C(O)C1(CCCCOc2ccc(OCCCCC3(C(=O)O)CCC3)cc2)CCC1
Change [1]: 0%
Change [2]: -23%
Change [3]: 55%
Change [4]: 0%
Change [5]: -32%

COC(=O)C(C)(C)CCCOc1ccc(C=N/N=C(/N)S)c(OCCCC(C)(C)C(=O)OC)c1
Change [1]: -50%
Change [2]: -60%
Change [6]: 280%
Change [4]: 38%
Change [5]: -83%

CCCC(O)c1cc(OCCCC(C)(C)C(=O)O)ccc1OCCCC(C)(C)C(=O)O (stereo not given)
Change [1]: 0%
Change [2]: 61%
Change [6]: 1292%
Change [4]: 37%
Change [5]: -45%

COC(=O)C(C)(C)CCCOc1cccc(OC)c1OCCCC(C)(C)C(=O)OC
Change [1]: 0%
Change [2]: 0%
Change [3]: 0%
Change [4]: 0%
Change [7]: 0%

CC(C)(CCCOc1ccc(SCCCC(C)(C)C(=O)O)cc1)C(=O)O
Change [8]: -19%
Change [6]: 628%
Change [9]: 101%
Change [10]: 6%
Change [11]: -25%
Change [12]: 232%
Change [13]: -40%
Change [14]: 0%
Change [15]: -22%
Change [4]: 18%
Change [16]: 37%
Change [17]: -44%
Change [18]: 785%
Change [19]: 0%
Change [20]: 302%
Change [21]: -40%
Change [22]: 74%
Change [7]: -51%

COC(=O)C(C)(C)CCCOc1ccc(OCCCC(C)(C)C(=O)OC)c(F)c1
Change [1]: 0%
Change [2]: -30%
Change [3]: 347%
Change [4]: 41%
Change [5]: -65%

CC(C)(Oc1cccc(OC(C)(C)C(=O)O)c1)C(=O)O
Change [1]: 0%
Change [2]: 0%
Change [6]: 0%
Change [4]: 0%
Change [5]: 0%

COC(=O)C(C)(C)CCCOc1ccc(OCCCC(C)(C)C(=O)OC)c(C(=O)c2ccccc2)c1
Change [1]: 43%
Change [2]: 0%
Change [3]: 421%
Change [4]: 11%
Change [5]: -42%

COC(=O)C(C)(C)CCCOc1ccc(OCCCC(C)(C)C(=O)OC)c(C)c1
Change [8]: -43%
Change [9]: 142%
Change [10]: 25%
Change [11]: -54%
Change [12]: 269%
Change [13]: -65%
Change [14]: 13%
Change [15]: -41%
Change [16]: 0%
Change [23]: -37%
Change [24]: -71%
Change [18]: 1009%
Change [19]: 0%
Change [20]: 452%
Change [25]: 743%
Change [22]: 102%
Change [26]: 38%
Change [27]: 62%

COC(=O)C(C)(C)CCCOc1cccc(OCCCC(C)(C)C(=O)OC)c1N
Change [1]: -41%
Change [2]: -37%
Change [6]: 46%
Change [4]: 8%
Change [5]: -42%

CC(C)(CCCCOc1ccc(OCCCCC(C)(C)C(=O)O)cc1)C(=O)O
Change [8]: -33%
Change [9]: 180%
Change [10]: 14%
Change [28]: 1477%
Change [11]: -40%
Change [12]: 227%
Change [13]: -50%
Change [14]: 4%
Change [15]: -35%
Change [16]: 0%
Change [23]: 0%
Change [18]: 1722%
Change [19]: -16%
Change [29]: 1477%
Change [20]: 339%
Change [22]: 81%
Change [26]: 36%
Change [27]: -20%

CC(C)(CCCOc1ccc(OCCCC(C)(C)C(=O)O)c(-c2ccc(Cl)cc2)c1)C(=O)O
Change [1]: -29%
Change [2]: -47%
Change [6]: 224%
Change [4]: 17%
Change [5]: -78%

CC(C)(CCCOc1ccc(OCCCC(C)(C)C(=O)O)c(Cl)c1)C(=O)O
Change [8]: -65%
Change [9]: 242%
Change [10]: 18%
Change [28]: 753%
Change [11]: -74%
Change [12]: 206%
Change [13]: -77%
Change [14]: 8%
Change [30]: -62%
Change [15]: -60%
Change [16]: -31%
Change [23]: -53%
Change [24]: -62%
Change [18]: 1445%
Change [19]: -28%
Change [20]: 493%
Change [25]: 753%
Change [22]: 94%
Change [26]: 38%
Change [27]: 0%

CC(O)c1cc(OCCCC(C)(C)C(=O)O)ccc1OCCCC(C)(C)C(=O)O (stereo not given)
Change [1]: 0%
Change [2]: -27%
Change [6]: 525%
Change [4]: 12%
Change [5]: -70%

CC(C)(CO)CCCCOc1ccc(OCCCCC(C)(C)CO)cc1
Change [1]: 0%
Change [2]: 0%
Change [6]: 907%
Change [4]: 30%
Change [5]: -54%

CC(C)(CCCOc1ccc(OCCCC(C)(C)C(=O)O)c(-c2ccccc2)c1)C(=O)O
Change [8]: -53%
Change [9]: 945%
Change [10]: 22%
Change [11]: -78%
Change [12]: 741%
Change [13]: -72%
Change [14]: 13%
Change [15]: -52%
Change [16]: 82%
Change [23]: -27%
Change [24]: -85%
Change [18]: 2432%
Change [19]: 32%
Change [20]: 1798%
Change [25]: 1410%
Change [22]: 518%
Change [26]: 34%
Change [27]: 31%

CC(C)(CCCOc1ccc(C(=O)c2ccccc2)c(OCCCC(C)(C)C(=O)O)c1)C(=O)O
Change [1]: 57%
Change [2]: 0%
Change [6]: 169%
Change [4]: 11%
Change [5]: -10%

Cc1ccc(C)c(OCCCC(C)(C)C(=O)O)c1 [GEMFIBROZIL]
Change [8]: 0%
Change [31]: 0%
Change ([9]; 12.5 mg/kg): 98% [middle of 5 runs]
Change ([10]; 25 mg/kg): 10% and 8% and 9% and 11%
Change ([28]; 50 mg/kg): 498% and 306%
Change [11]: -16%
Change ([12]; 25 mg/kg): 215% and 257% and 171% and 236% and 246%
Change ([13]; 25 mg/kg): -22% [middle of 4 runs]
Change [32]: 88% and 134% and 116% and 133%
Change [14]: 7%
Change [30]: -42%
Change ([16]; 25 mg/kg): 64% [middle of 5 runs]
Change ([23]; 50 mg/kg): -26% and -29%
Change [33]: 7% and 4%
Change ([18]; 50 mg/kg): 364% and 594% and 405%
Change [19]: 45%
Change [34]: 339%
Change [35]: -32%
Change ([20]; 25 mg/kg): 214% [middle of 5 runs]
Change [22]: 134%
Change ([26]; 50 mg/kg): 17% and 26% and 13%
Change ([27]; 50 mg/kg): 57% and 69%
Change [36]: 233%
